# Source: PubChem BioAssay
# M4 ag – agonists of human muscarinic M4 receptor (CHRM4) | actives 0.14% (n = 360,000) | CHO-K1 hM4/Gqi5, Fluo-8 calcium fluorescence; vehicle 0%, full acetylcholine response 100% | P08173 | AID 624127 | activation, % at 3 µM;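 active = activation above the run mean over all test wells plus 3 SD, cut at about 32% in these data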;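 note: peak over basal fluorescence ratio per well then scaled between controls; 0% = DMSO wells and 100% = acetylcholine at EC100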
# CHRM5 antagonist – antagonists of human muscarinic M5 receptor (CHRM5) | AID 624040 | P08912 | inhibition, % at 3 µM | CHO-hM5 cells, Fluo-8 calcium fluorescence, ACh EC80 | actives 0.59% (n = 360,000);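 active = inhibition above a per-plate cutoff, the mean of that plate's test compounds plus 3 SD, cut at about 27% in these data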;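 note: 0% = acetylcholine EC80 with DMSO and 100% = DMSO without agonist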
# Target sequence (P08912 whole entry, looked up): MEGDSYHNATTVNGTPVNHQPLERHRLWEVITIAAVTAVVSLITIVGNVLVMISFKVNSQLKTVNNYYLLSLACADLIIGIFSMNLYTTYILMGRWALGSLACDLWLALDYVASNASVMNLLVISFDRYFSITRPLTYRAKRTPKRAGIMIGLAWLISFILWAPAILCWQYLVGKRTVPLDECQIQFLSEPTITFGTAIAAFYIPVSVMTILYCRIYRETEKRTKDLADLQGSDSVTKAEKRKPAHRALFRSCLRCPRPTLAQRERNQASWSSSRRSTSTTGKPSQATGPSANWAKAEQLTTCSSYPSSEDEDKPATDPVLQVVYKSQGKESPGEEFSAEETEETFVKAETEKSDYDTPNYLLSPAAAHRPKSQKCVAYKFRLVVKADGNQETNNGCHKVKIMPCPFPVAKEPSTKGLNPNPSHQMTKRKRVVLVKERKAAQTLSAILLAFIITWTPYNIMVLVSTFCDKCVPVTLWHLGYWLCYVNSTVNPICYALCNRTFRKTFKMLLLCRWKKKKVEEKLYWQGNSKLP
# CHRM5 PAM – CHRM5 positive allosteric modulation; CHO-K1 hM5, Fluo-8 calcium, ACh EC20 PAM; 0% = ACh EC20, 100% = ACh EC100; actives 0.3% (n = 360,000); P08912; activation, % at 3 µM;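 active = activation above the run cutoff, the mean activation of all test compounds plus 3 SD, cut at about 18% in these data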
#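 Probe or stimulus: acetylcholine, EC20 level; Assay system: human M5 receptor in CHO-K1 cells; Schedule: compound preincubation 140 s before EC20 acetylcholine addition; Technique: intracellular calcium via Fluo-8 fluorescence; Dosing: single-point, 3 µM nominal; Read-out basis: percent activation from peak-over-basal fluorescence ratio, scaled EC20-to-EC100 acetylcholine; Repeats: one well per compound, no replicates.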
# M5 ag – agonists of human muscarinic M5 receptor (CHRM5). AID 624037. P08912. actives 0.19% (n = 360,000). CHO-K1 hM5 cells, Fluo-8 calcium fluorescence; 0% DMSO wells, 100% maximal acetylcholine response. activation, % at 3 µM;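 active = activation above the run's mean over test compounds plus 3 SD, cut at about 23% in these data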;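 note: signal is peak over basal fluorescence ratio across the kinetic read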
# M4 PAM – potentiates acetylcholine response at human M4 receptor; CHO-K1 hM4/Gqi5, Fluo-8 calcium fluorescence, ACh EC20; 0% = ACh EC20, 100% = maximal ACh; activation, % at 3 µM; actives 0.4% (n = 360,000);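 active = activation above its plate's cutoff, the mean activation of sample wells plus 3 SD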
# CHRM4 antagonist – CHRM4 antagonism in calcium assay | P08173 | CHO-hM4 cells, ACh EC80, Fluo-8 calcium fluorescence | inhibition, % at 3 µM | actives 0.73% (n = 360,000) | AID 624125;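 active = inhibition above its plate's cutoff, the mean inhibition of sample wells plus 3 SD, cut at about 27% in these data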;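 note: 0% = acetylcholine EC80 with DMSO and 100% = DMSO without agonist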
# Starred values were filed as active, the others as inactive. Rows were chosen to be rich in hits. Some 1.8% of all compounds tested hit in one or more screens of this group.
SMILES,M4 ag,CHRM5 antagonist,CHRM5 PAM,M5 ag,M4 PAM,CHRM4 antagonist
CC1(C)CC(NCCN2CCN(C3=CC(=C(C#N)C#N)CC(C)(C)C3)CC2)=CC(=C(C#N)C#N)C1,1,1,3,3,2,-8
COc1ccc(C(c2nnnn2-c2ccc3c(c2)OCCO3)N2CCN(C/C=C/c3ccccc3)CC2)cc1 (stereo not given),3,67*,-22,-6,-16,35*
COc1ccc(C(C#N)=C2C=CC(=NO)C=C2)cc1,1,-2,-2,0,-11,5
O=c1[nH]c(C2CCN(S(=O)(=O)c3ccccc3)CC2)nc2c1nnn2Cc1ccccc1,2,-5,3,-1,-27,67*
CCCOC(=O)c1ccc(NC(=O)CSC2=Nc3ccccc3C3CC=NN23)cc1 (stereo not given),1,2,6,1,38*,14
CCN(CCCNC(=O)C1CCN(S(=O)(=O)c2cnc[nH]2)CC1)c1cccc(C)c1,0,0,42*,4,4,-9
O=C(NC(NNc1ccc([N+](=O)[O-])cc1)(C(F)(F)F)C(F)(F)F)c1ccc(F)cc1,13,29*,-17,9,-9,9
CCOC(=O)c1csc(-c2ccc(OC)c(OC)c2)n1,1,12,-4,1,-1,-10
Cc1cc(Cl)c(S(=O)(=O)N2CC(C)OC(C)C2)cc1OCC(N)=O (stereo not given),1,10,-5,0,-3,10
O=C(CN1CCOCC1)Nc1ccccc1-c1ccccc1,1,-6,-2,-1,6,14
CCOC(=O)C1CCN(c2nc3ccccc3nc2C(C#N)C(=O)OC(C)C)CC1 (stereo not given),0,1,-3,-4,0,3
Cc1ccc(N2C(=O)c3cccc4c(N)ccc(c34)C2=O)c2cccnc12,16,4,-12,38*,6,-2
Cc1cc(C(=O)NCc2cccnc2)n(-c2ccccc2)n1,1,-2,-6,0,-13,35*
CCn1c(N)c(C(=O)Nc2ccccc2C(=O)OC)sc1=S,1,3,8,-1,37*,-14
COc1ccc(N2C(=O)CSC2c2cccc(OC)c2OC)cc1 (stereo not given),1,4,-13,-7,-10,16
Cc1c(CCOC(=O)c2ccc(Cl)cc2Cl)sc[n+]1CC(=O)c1ccccc1,11,45*,-46,-7,-12,44*
CCN1CCN(S(=O)(=O)c2ccc(Cl)c(C(=O)N(C)Cc3ccco3)c2)CC1,1,-2,6,-2,2,-16
COc1cc(/C=C/C(=O)c2ccc([N+](=O)[O-])o2)ccc1O,0,9,-1,0,7,1
COc1ccc(Cn2nnnc2C(CC(C)C)N2CCC(C(N)=O)CC2)cc1 (stereo not given),2,-2,21*,-3,9,-17
Cc1cc(Cl)cc(Cl)c1OCC(=O)NCc1ccco1,0,1,22*,-10,3,2
CCOC(=O)Cc1csc(N/N=C/c2ccccc2)n1,7,-6,18,-2,24*,-12
COc1ccc(-c2cc(C(=O)N(C)Cc3cccc(OC)c3OC)c3ccccc3n2)cc1OC,17,16,-11,0,-6,4
COc1cccc(C2SCC(=O)N2c2ccc(C)cc2)c1OC (stereo not given),-1,22,-19,-7,-39,65*
O=C(CC[C@H]1O[C@@H](n2cnc3c(NC(=O)c4ccccc4)ncnc32)[C@H](O)[C@@H]1O)NCC1CCCO1 (stereo not given in full),2,-4,1,3,20*,-22
C=CCNC(=O)CSc1nnc(-c2cccc(S(=O)(=O)N3CCOCC3)c2)o1,1,-2,1,0,4,-17
